Assay outcomes as filed in PubChem.
Shown are actives, neighbours in structure and some others; about 2.3% of the full set was active somewhere.
TRPC4 PAM – positive allosteric modulators of TRPC4, primary screen, cell-based, mouse TRPC4beta, HEK293 mu-opioid, Fluo-4 calcium | Short transient receptor potential channel 4 (Mus musculus), Q9QUQ5 | DAMGO EC20, Fluo-4 Ca2+ flux; hits give high values | B-score at 10 µM | 0.42% of 310,000 active;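 active = B-score of calcium response area above 5 SD of library B-scores, with initial fluorescence ratio within 5 SD of library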;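 also: B-score of integrated fluorescence ratio over time as area under calcium response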
Target sequence (Q9QUQ5 whole entry, looked up): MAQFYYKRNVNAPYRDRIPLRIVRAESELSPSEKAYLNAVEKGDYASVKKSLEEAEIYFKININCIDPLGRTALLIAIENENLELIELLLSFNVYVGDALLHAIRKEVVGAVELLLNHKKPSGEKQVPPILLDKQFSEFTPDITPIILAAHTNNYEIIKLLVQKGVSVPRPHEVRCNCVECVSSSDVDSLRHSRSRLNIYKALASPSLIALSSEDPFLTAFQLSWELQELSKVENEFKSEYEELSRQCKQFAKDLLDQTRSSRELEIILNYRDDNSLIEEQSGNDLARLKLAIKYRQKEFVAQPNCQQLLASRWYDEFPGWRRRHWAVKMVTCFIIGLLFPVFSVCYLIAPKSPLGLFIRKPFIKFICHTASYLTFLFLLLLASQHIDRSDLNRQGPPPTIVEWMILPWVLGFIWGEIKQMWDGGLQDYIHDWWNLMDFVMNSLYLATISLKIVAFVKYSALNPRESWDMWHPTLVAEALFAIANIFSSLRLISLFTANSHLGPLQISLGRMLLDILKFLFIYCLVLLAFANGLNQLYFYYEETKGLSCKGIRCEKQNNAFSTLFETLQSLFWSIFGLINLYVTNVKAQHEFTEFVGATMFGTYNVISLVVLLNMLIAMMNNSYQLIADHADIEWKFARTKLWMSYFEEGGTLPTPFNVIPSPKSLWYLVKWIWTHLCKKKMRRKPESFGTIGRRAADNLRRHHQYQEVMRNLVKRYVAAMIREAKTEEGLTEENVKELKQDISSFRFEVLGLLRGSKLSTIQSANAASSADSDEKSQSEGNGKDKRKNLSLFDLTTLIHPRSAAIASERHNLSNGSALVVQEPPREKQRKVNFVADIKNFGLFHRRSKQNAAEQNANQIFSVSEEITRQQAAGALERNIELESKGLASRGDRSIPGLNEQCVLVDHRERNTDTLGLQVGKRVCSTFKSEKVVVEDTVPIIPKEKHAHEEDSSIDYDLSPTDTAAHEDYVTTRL
TRPC6 activator – mouse TRPC6 channel activators, primary screen, cell-based, HEK293, membrane potential dye. HEK293-TRPC6 membrane potential dye fluorescence; hits give high values. AID 2550, 2010. Short transient receptor potential channel 6 (Mus musculus), Q61143. 0.13% of 310,000 active. B-score at 10 µM;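 active = B-score of the integrated fluorescence ratio above library mean plus 3 SD, and starting fluorescence ratio within library mean plus 5 SD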;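 also: higher score means more depolarization so channel activation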
TRPC4 inh – inhibitors of mouse TRPC4 channel, primary screen, Fluo4 calcium, HEK293 TRPC4beta/mu-opioid cells; B-score at 10 µM; DAMGO-evoked Fluo4 calcium flux; hits give low values; Short transient receptor potential channel 4 (Mus musculus), Q9QUQ5; 0.39% of 300,000 active;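 active = B-score over 3 SD under the library average, no early fluorescence shift, positive overall ratio signal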
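Assay system: TRPC4beta/mu-opioid receptor HEK293 cell line; compound dosing: single concentration per test compound; detection: Fluo4 Ca2+ flux fluorescence; evaluation: per-well B score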
TRPC6 inh – mouse TRPC6 channel inhibitors, primary screen, cell-based, HEK293, membrane potential dye. ACh-evoked depolarization; hits give low values. AID 2553, 2010. 1.1% of 310,000 active. B-score at 10 µM. Short transient receptor potential channel 6 (Mus musculus), Q61143;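 active = B-score under library mean minus 3 SD, initial fluorescence not abnormally high, positive integrated signal ratio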;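 also: B-score derived from integrated fluorescence ratio over the kinetic read; more negative B-score means stronger inhibition of depolarization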
TRPC4 agonist – activators of mouse TRPC4 channel, primary screen, Fluo4 calcium, HEK293 TRPC4beta/mu-opioid cells. Short transient receptor potential channel 4 (Mus musculus), Q9QUQ5. Fluo4 calcium fluorescence; hits give high values. B-score at 10 µM. 0.49% of 310,000 active. AID 2237, 2010;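 active = B-score above 5 SD of library B-scores, and initial fluorescence ratio not above library mean plus 5 SD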;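 also: positive B-score marks a calcium rise read as TRPC4 activation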
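Material: HEK293 stable line with TRPC4beta plus mu-opioid receptor; technique: Fluo4 calcium-sensitive dye fluorescence, kinetic, 1 Hz baseline; timing: Fluo4 dye loading 45 min at room temperature, 110 s recording; controls: assay buffer as low control, maximal DAMGO as high control; read-out: integrated baseline-normalised fluorescence ratio, converted to per-well B score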
TRPC4 sel inh 2 – second selectivity test of TRPC6 inhibitors: effect on mouse TRPC4; AID 2776; 42% of 920 active; shares compounds with TRPC6 inh; HEK293 TRPC4/MOR, membrane potential dye fluorescence; channel activated by saturating DAMGO dose; inhibition, % at 10 µM;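 active = compounds whose fluorescence signal differed from control wells by over 3 SD, either direction, in both duplicate plates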
TRPC4 spec – mouse TRPC4 modulation by TRPC6 hits, confirmation, selectivity assay for TRPC6 inhibitor project, cell-based, HEK293 TRPC4/mu-opioid, membrane potential dye; shares compounds with TRPC6 inh; membrane potential fluorescence; activity change, negative = inhibition, % at 10 µM; 61% of 920 active; AID 2777, 2010;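 active = rise or fall in signal beyond 3 SD of buffer-only wells in both replicate plates, either sign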;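 also: integrated kinetic ratio of fluorescence range over baseline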
HEK293 MPD ctr 2-1 – nonspecific membrane potential effects, parental HEK293, confirmation, counter-screen for TRPC6 inhibitor project, cell-based, second counter screen; shares compounds with TRPC6 inh; parental HEK293 membrane potential dye fluorescence; maximal acetylcholine challenge after compound addition; signal change vs control, % at 10 µM; 31% of 920 active; AID 2779, 2010;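 active = membrane potential signal moving either way by over 3 SD of the maximum-effect control, in both duplicate plates, meaning non-specific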
HEK293 MPD ctr-1 – membrane potential modulation in parental HEK293, confirmation, counter-screen for TRPC6 inhibitor project, cell-based | membrane potential signal change, % at 10 µM | 60% of 920 active | shares compounds with TRPC6 inh | parental HEK293 membrane potential dye fluorescence;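 active = membrane potential signal shifting up or down by more than 3 SD of buffer-only wells, on both duplicate plates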
HEK293 MPD ctr-2 – parental HEK293 membrane potential modulation, confirmation, counter-screen for TRPC6 modulator project, cell-based. membrane potential dye fluorescence. shares compounds with TRPC6 inh. 51% of 2,400 active. membrane potential signal change, % at 10 µM. AID 488924, 2010;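 active = membrane potential signal moves up or down beyond 5 SD from buffer-only wells, on both duplicate plates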
HEK293 MPD ctr 2-2 – second check of TRPC6 modulator effects in parental HEK293 cells; shares compounds with TRPC6 inh; membrane potential dye fluorescence; after compound, maximal acetylcholine stimulation; inhibition, % at 10 µM; 14% of 2,400 active;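 active = membrane potential signal drops by more than 5 SD from the mean control signal, in both duplicate plates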;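 also: plate controls were acetylcholine ECmax control wells for no effect and buffer only wells for full effect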
TRPC4/MOR mod – TRPC4 modulation by TRPC6 hit compounds, confirmation, selectivity assay for TRPC6 modulator project, cell-based, HEK293 TRPC4/mu-opioid, membrane potential dye, mouse | percent change from control (negative = decrease, positive = increase), % at 10 µM | 69% of 2,400 active | membrane potential fluorescence | AID 488927, 2010 | shares compounds with TRPC6 inh;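 active = membrane potential signal moved up or down beyond 5 SD of buffer control wells, in both duplicate plates, actives on both sides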;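 also: plate controls were assay buffer wells for no effect and DAMGO maximal-effect wells for full effect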
TRPC4/MOR inh 2 – mouse TRPC4 off-target activity of TRPC6 modulators, second screen | AID 488928 | inhibition, % at 10 µM | 55% of 2,400 active | shares compounds with TRPC6 inh | HEK293 TRPC4/mu-opioid, membrane potential dye fluorescence; stimulated with maximal-effect DAMGO;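 active = drop in membrane potential signal beyond 5 SD of the control wells in both duplicate plates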;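 also: TRPC4 counter screen for TRPC6 hits run under conditions tuned for TRPC6 not TRPC4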
TRPC6 inh conf – mouse TRPC6 channel inhibitors, confirmation, HEK293 cells, membrane potential dye, duplicate; shares compounds with TRPC6 inh; inhibition, % at 10 µM; 43% of 3,300 active; ACh-evoked depolarization;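 active = fluorescence ratio falls more than 5 SD below the full-stimulation control mean, in both duplicate runs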;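 also: integrated fluorescence ratio of peak minus minimum over baseline after agonist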
TRPC6 act confirm – mouse TRPC6 channel activators, confirmation, HEK293 cells, membrane potential dye, duplicate; shares compounds with TRPC6 inh; HEK293-TRPC6 membrane potential dye fluorescence, FDSS; activation, % at 10 µM; 11% of 2,800 active; AID 488961, 2010;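 active = ratio signal rise beyond 5 SD above unstimulated control wells' mean, seen in both duplicate runs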;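 also: plate controls were buffer EC0 wells for no effect and acetylcholine ECmax response for full effect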
The depositor's hits bear a star; i = inactive; / = not tested or not shown.

SMILES | TRPC4 PAM | TRPC6 activator | TRPC4 inh | TRPC6 inh | TRPC4 agonist | HEK293 MPD ctr-2 | HEK293 MPD ctr 2-2 | TRPC4/MOR mod | TRPC4/MOR inh 2 | TRPC6 inh conf | TRPC6 act confirm | others
CCOC(=O)c1c(NC(C)=O)sc2c1CCN(Cc1ccccc1)C2 | i | i | i | -5.3* | i | -198%* | i | -34%* | 39%* | i | i
CC(C)(C)OC(=O)[C@H]1[C@H](c2ccc([N+](=O)[O-])cc2)C2(C(=O)c3ccccc3C2=O)C2c3ccccc3C=NN21 (stereo partly specified) | i | i | i | i | i | / | / | / | / | / | /
COc1ccc(-n2c(CN3CCC(C(N)=O)CC3)nc3ccc([N+](=O)[O-])cc3c2=O)c(OC)c1 | i | i | i | i | i | / | / | / | / | / | /
CCN(CC)CCCn1c2c(c(SCC(=O)Nc3cccc4ccccc34)nc1=O)CCC2 | i | i | i | i | i | / | / | / | / | / | /
CSc1ccccc1C(=O)Nc1cc2c(cc1C(=O)O)OCCCO2 | i | i | i | i | i | / | / | / | / | / | /
COC(=O)c1ccc(CN2CCC(Oc3cccc(C(=O)N4CCCC4)c3)CC2)cc1 | i | i | i | i | i | / | / | / | / | / | /
CC(C)N1CCC2(CC1)N=C(c1ccc3c(c1)OCO3)CC(c1cc(Cl)ccc1O)N2 (stereo unspecified) | i | i | i | -7.1* | i | / | / | / | / | i | i | TRPC4 sel inh 2=34%*;TRPC4 spec=i;HEK293 MPD ctr 2-1=i;HEK293 MPD ctr-1=i
O=C(NNC(=O)C1CCCN(c2ncccn2)C1)c1ccncc1 (stereo unspecified) | i | i | i | i | i | / | / | / | / | / | /
CC1CCN(CCCNc2cc(NCCO)c([N+](=O)[O-])c3nonc23)CC1 | i | i | i | -7.2* | i | / | / | / | / | 57%* | i | TRPC4 sel inh 2=i;TRPC4 spec=-29%*;HEK293 MPD ctr 2-1=36%*;HEK293 MPD ctr-1=-454%*
Clc1ccc(OCCCCCN2CCCC2)c(Br)c1 | i | i | i | -5.1* | i | 121%* | i | 22%* | 34%* | i | /
O=C(Nc1nn[nH]n1)c1cc(-c2ccc(Cl)c(Cl)c2Cl)nc2ccccc12 | i | i | i | i | i | / | / | / | / | / | /
CCOc1ccc(-c2c(C(=O)N/N=C/c3ccc(OC(C)C)cc3)nnn2-c2nonc2N)cc1 | i | i | i | i | i | / | / | / | / | / | /
Cc1cccc(OCC(O)Cn2c(=N)n(CCN3CCCCC3)c3ccccc32)c1 (stereo unspecified) | i | i | i | i | i | / | / | / | / | / | /
O=C(NC1CCN(Cc2ccccc2)CC1)c1cn(-c2ccccc2)nc1-c1cccnc1 | i | i | i | -5.6* | i | 91%* | i | i | 52%* | 41%* | i
COc1ccc(-c2nc(-c3cccs3)c(-c3cccs3)[nH]2)cc1OC | i | i | i | -5.5* | i | i | i | i | i | i | i
CCn1c(SCC(=O)N/N=C/c2c[nH]c3ccccc23)nnc1-c1ccc(C(C)(C)C)cc1 | i | i | i | i | i | / | / | / | / | / | /
O=C(NCCCN1CCOCC1)c1ccc2c(c1)N(Cc1cccc(Cl)c1)C(=O)CS2 | i | i | i | -5* | i | 664%* | 160%* | 133%* | 41%* | 93%* | /
CCOC(=O)c1ccc(NC(=S)N2CCCC(C)C2)cc1 (stereo unspecified) | i | i | i | -5* | i | i | i | i | i | i | i
CCOC(=O)c1sc(-c2ccc(F)cc2)cc1NC(=O)Nc1ccccc1OC | i | i | i | i | i | / | / | / | / | / | /
CCOC(=O)c1sc(=S)n(-c2ccccc2Cl)c1SC | i | i | i | -7.7* | i | / | / | / | / | i | i | TRPC4 sel inh 2=i;TRPC4 spec=i;HEK293 MPD ctr 2-1=i;HEK293 MPD ctr-1=i
CC[N+](C)(C)CCN(Cc1ccc(Cl)cc1)c1ccccn1 | i | i | i | -6.4* | i | i | i | i | i | i | i
Cc1ccc(C)c(NC(=O)CCc2nnc3ccc(N4CCCC4)nn23)c1 | i | i | i | i | i | / | / | / | / | / | /
Cn1c(=O)c2sccc2n2c(CCCC(=O)Nc3ccccc3)nnc12 | i | i | i | i | i | / | / | / | / | / | /
